Hits are enriched below; roughly 1.8% of the tested compounds scored in any of these assays.
TDP2 inh: human TDP2 enzyme inhibitors, primary screen, biochemical, epi absorbance, recombinant enzyme; Tyrosyl-DNA phosphodiesterase 2 (Homo sapiens), O95551; T5PNP hydrolysis, p-nitrophenol absorbance 415 nm; inhibition, % at 12.8 µM; 370,000 tested, 0.34% active; AID 720702, 2013;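 active means inhibition above the mean of all tested compounds plus 3 SD, set per campaign, cut at about 25% in these data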;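 further: 0% = DMSO with enzyme and 100% = buffer with substrate but no TDP2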
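Read-out basis: percent inhibition. System: recombinant human TDP2. Buffer or medium: Mg2+-containing Tris-HCl buffer, pH 7.5. Repeats: single replicate. Timing: reaction 2 h, 37 °C. Benchmarks: high control without enzyme, low control DMSO plus TDP2. Probe or stimulus: 5 mM T5PNP. Doses: 12.8 µM only. Measured by: epi absorbance of p-nitrophenol freed from T5PNP by hydrolysis.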
LEDGF integ inh: blockers of LEDGF/p75-dependent integrase strand transfer – biochemical, TR-FRET, high throughput, primary screen | HIV-1 integrase (with human LEDGF/p75) | 370,000 tested, 0.64% active | TR-FRET IN-LEDGF/p75 DNA integration, Eu/Cy5 | inhibition, % at 3.7 µM;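 active means inhibition above the screen-wide mean plus 3 SD, cut at about 13% in these data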;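 further: signal is the Cy5 over europium emission ratio at 671 and 618 nm; 0% = plate median of compound wells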
UHRF1 MBD2 ctr: UHRF1 methylated DNA binding inhibitors, primary screen, counter-screen for MBD2 inhibitor project, biochemical, TR-FRET, human UHRF1, single concentration. E3 ubiquitin-protein ligase UHRF1 (Homo sapiens), Q96T88. UHRF1 binding to methylated oligo. inhibition, % at 4.4 µM. 370,000 tested, 0.75% active. AID 687016, 2013; in the data active means inhibition above about 21%;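 further: UHRF1 SRA domain binding a hemimethylated CpG hairpin DNA probe; 0% = median of test compound wells and 100% = reference inhibitor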
Casp6 inh: human caspase-6 inhibitors, primary screen, biochemical, VEID-R110 fluorescence, single point, set 2; purified caspase-6, Z-VEID-R110 cleavage fluorescence; P55212; inhibition, % at 12.5 µM; 350,000 tested, 0.53% active;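 active means mean inhibition across replicates at least about 35%, with every replicate also reaching that limit, limit read from the data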;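 further: 0% = median of neutral control wells and 100% = no fluorescence left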
Target sequence (P55212 24-179 limits assumed): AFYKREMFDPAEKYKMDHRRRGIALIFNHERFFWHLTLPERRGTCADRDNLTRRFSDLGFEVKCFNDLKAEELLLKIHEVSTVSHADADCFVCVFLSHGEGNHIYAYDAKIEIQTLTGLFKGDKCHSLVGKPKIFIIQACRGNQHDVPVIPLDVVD
Target sequence (P55212 194-293 limits assumed): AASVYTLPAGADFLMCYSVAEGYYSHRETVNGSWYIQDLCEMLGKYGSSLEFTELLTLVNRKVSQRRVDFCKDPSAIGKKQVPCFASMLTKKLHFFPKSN
NSD2 HMT inh: NSD2 histone methyltransferase inhibitors, primary screen, biochemical, AlphaScreen, single concentration, set 2 | Histone-lysine N-methyltransferase NSD2 (Homo sapiens), O96028 | NSD2 peptide methylation, 120 min | inhibition, % at 12.5 µM | 310,000 tested, 0.54% active | AID 743445, 2014; in the data active means inhibition above about 50%
MBD2 inh: inhibitors of MBD2 binding to methylated DNA, primary screen, biochemical, TR-FRET, DNA-binding domain, human; Methyl-CpG-binding domain protein 2 (Homo sapiens), Q9UBB5; MBD2 binding to methylated oligonucleotide; inhibition, % at 4.4 µM; 370,000 tested, 0.31% active; AID 686964, 2013; in the data active means inhibition above about 13%
Target sequence (Q9UBB5 whole entry, looked up, the tested form may be a part): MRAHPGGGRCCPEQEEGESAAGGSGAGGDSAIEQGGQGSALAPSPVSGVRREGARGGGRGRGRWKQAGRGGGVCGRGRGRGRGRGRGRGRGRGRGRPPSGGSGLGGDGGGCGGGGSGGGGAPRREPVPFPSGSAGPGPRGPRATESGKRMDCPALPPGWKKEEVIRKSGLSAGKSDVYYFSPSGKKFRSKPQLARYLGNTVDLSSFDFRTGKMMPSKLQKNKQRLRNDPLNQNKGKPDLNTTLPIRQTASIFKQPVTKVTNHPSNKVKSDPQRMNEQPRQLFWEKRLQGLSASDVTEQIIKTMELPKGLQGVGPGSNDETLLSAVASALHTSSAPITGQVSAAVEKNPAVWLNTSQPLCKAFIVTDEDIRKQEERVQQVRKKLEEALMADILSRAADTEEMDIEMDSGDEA
* hit, by the source's call; x = no result shown.

SMILES | TDP2 inh | LEDGF integ inh | UHRF1 MBD2 ctr | Casp6 inh | NSD2 HMT inh | MBD2 inh
COc1cc2c(cc1O)CC[n+]1cc3c(OC)c(OC)ccc3cc1-2 | 11 | 1 | -12 | 3 | x | -9
COCC(=O)N1[C@@H](CO)[C@@H](c2ccccc2)C12CN(Cc1ccccc1)C2 | x | x | x | 1 | x | x
O=S(=O)(NCc1cccnc1)c1ccc(Cl)cc1 | 5 | 4 | 5 | 47* | 1 | 2
O=C(C1CC1)N1CCc2sccc2C1c1ccc(Cl)cc1 (stereo not drawn) | -1 | 5 | 51* | -2 | -3 | 4
CCN1CCN(CCNC(=O)CCc2c(OC)nc3c(c(C)nn3-c3ccccc3)c2C)CC1 | x | x | x | x | 4 | x
COc1cc(N)c(C(O)c2nccc3cc(OC)c(OC)cc23)cc1OC (stereo not drawn) | 11 | 1 | 0 | 9 | 32 | 6
COc1ccc(/C=N/NC(=O)c2cccc(Br)c2)cc1CN1CCOCC1 | 9 | 3 | -2 | 0 | 1 | -5
Cc1cc(/C=C2\SC(=S)NC2=O)c(C)n1-c1ccccc1 | -6 | -1 | -3 | 28 | 31 | -5
COc1cccc(CN2CC(C(=O)N(C)Cc3nc4ccc(F)cc4[nH]3)CCC2=O)c1 (stereo not drawn) | 1 | 0 | 25* | -1 | 1 | 0
CO[C@@H]1CN(C)C(=O)c2ccc(NC(=O)C3CC3)cc2OC[C@@H](C)N(C(=O)Cc2ccccn2)C[C@H]1C | x | x | x | 39* | x | x
CCCCSc1nc2[nH]ncc2c(=O)[nH]1 | -2 | 1 | 68* | -1 | 1 | -6
CC(C)CNS(=O)(=O)c1ccc(OCC(=O)NCc2ccco2)cc1 | 2 | -2 | -1 | x | 0 | 0
Cc1cc(N2CCCC2)nc2ccc(NC(=S)NCCCN3CCC(C)CC3)cc12 | 0 | 0 | 22* | -47 | x | 8
Nc1nc(SCC(=O)N2N=C3/C(=C\c4ccco4)CCCC3C2c2ccco2)n[nH]1 (stereo not drawn) | -10 | 2 | -1 | 2 | 3 | -6
O=C1CN(C(=O)COc2ccc(Cl)cc2Cl)c2ccccc2N1 | 2 | 2 | -1 | 5 | -2 | 0
O=[N+]([O-])c1cccc(NC(=S)N2CCCC2)c1 | 24 | 2 | 27* | -2 | 0 | 7
COc1ccc(S(=O)(=O)NCc2cccs2)cc1 | 0 | 0 | 48* | x | 4 | 6
O=C(Nc1ccc(F)cc1)N1CCN(C(=O)C2CCCO2)CC1 (stereo not drawn) | -12 | -9 | 4 | 82* | 0 | 8
CCOc1ccccc1CNc1ccc(O)cc1 | 26* | 25* | 17 | 0 | x | 7
CC(=O)N1CCOc2ccc(S(=O)(=O)NCc3ccc(F)cc3)cc21 | 5 | 3 | 3 | 40* | 1 | 0
C#CC(C)(C)NC(=O)c1ccc(-c2ccccc2F)cc1 | -6 | 4 | 7 | 44* | 14 | 6
CCCNC(=O)N1C[C@H](C)[C@@H](OC)CN(C)C(=O)c2ccc(NC(=O)CCC)cc2OC[C@H]1C | x | x | x | 1 | x | x
CO[C@H]1O[C@H](CO)[C@@H](OC(=O)Nc2ccccc2)[C@H](OC(=O)Nc2ccc3c(c2)OCO3)[C@@H]1OC(=O)Nc1ccc2c(c1)OCO2 | x | x | x | 3 | x | x
C[C@H]1CN([C@@H](C)CO)S(=O)(=O)c2ccc(-c3ccccc3F)cc2O[C@H]1CN(C)Cc1cccnc1 | x | x | x | 0 | x | x
COc1cccc(CN(C)C(=O)c2cccnc2SC)c1OC | 5 | -1 | 26* | -5 | -2 | 9
SMILES | TDP2 inh | LEDGF integ inh | UHRF1 MBD2 ctr | Casp6 inh | NSD2 HMT inh | MBD2 inh
O=C(CSc1nc2ccccc2s1)N1CCCCC1 | 11 | 2 | 42* | -1 | -4 | -5
C[C@H]1CN([C@@H](C)CO)C(=O)Cc2cc(NC(=O)c3ccncc3)ccc2O[C@H]1CN(C)Cc1ccc(-c2ccccc2)cc1 | x | x | x | 1 | x | x
C[C@@H]1CN([C@H](C)CO)C(=O)c2cccc(NC(=O)Nc3ccc(C(F)(F)F)cc3)c2O[C@H]1CN(C)C(=O)Nc1ccc(C(F)(F)F)cc1 | x | x | x | -3 | x | x
CC1=CC(C)(C)NC(=S)N1c1ccc(C)c(C)c1 | 9 | 2 | 10 | -1 | -3 | -2
Cc1ccc(NC(=S)N(CCCN2CCN(C)CC2)Cc2cccs2)cc1C | 1 | -3 | -2 | -6 | 1 | -1
C=C(C)C(=O)Nc1ccc2c(c1)OCCOCCOCCO2 | -1 | -1 | 14 | 53* | x | 3
CSc1ccc(NC(=O)Nc2ccc(C(=O)NCC(=O)O)cc2)cc1 | -2 | -1 | 4 | 52* | 26 | 3
CCNC(=O)C[C@H]1CC[C@@H]2[C@@H](COc3ccc(NC(=O)Nc4ccccc4Cl)cc3C(=O)N2C)O1 | x | x | x | -1 | x | x
Cc1ccc(C(=O)Nc2nc(-c3cc(Cl)sc3Cl)cs2)cc1 | 11 | -2 | 23* | x | -2 | 8
COc1ccc(NC(=O)CN(C)C(=O)c2ccc(S(=O)(=O)N3CCOCC3)cc2)cc1 | 3 | -2 | 1 | -6 | 1 | 1
O=C(C[C@H]1C[C@@H]2c3cc(NC(=O)Nc4ccccc4F)ccc3O[C@@H]2[C@@H](CO)O1)NCc1ccc(Oc2ccccc2)cc1 | x | x | x | -4 | x | x
Cc1ccc(-n2[nH]c3c4c(ccc3c2=O)C(=O)c2ccccc2C4=O)cc1 | 6 | -3 | 27* | -3 | 3 | 4
COc1ccccc1OCC(=O)Nc1cc(S(=O)(=O)N2CCCCC2)ccc1N1CCCCC1 | 3 | -2 | 27* | -2 | 3 | 10
COC(=O)c1ccc2nc(C3CCCCC3)c(Cc3cccc(Cl)c3)n2c1 | 5 | -2 | 23* | 3 | x | 12
Cc1c(CC(=O)O)c(=O)oc2cc3oc4c(c3cc12)CCCC4 | 1 | -2 | 26* | 3 | -2 | 0
O=C(N/N=C/c1ccoc1)c1ccccc1O | 6 | -2 | -3 | 50* | 6 | -1
Cn1c(=O)cc(NCCc2ccccc2)[nH]c1=O | 0 | 0 | -1 | x | -1 | 2
O=C(C[C@H]1C[C@H]2c3cc(NC(=O)C4CCOCC4)ccc3O[C@H]2[C@@H](CO)O1)NCc1cccnc1 | x | x | x | -1 | x | x
COc1ccc([N+](=O)[O-])cc1NC(=O)C(C)N1CCCC1 (stereo not drawn) | 2 | 2 | 49* | 3 | 0 | 0
